Screens as filed in PubChem.
Sampled rows, rich in hits. Any-hit rate of the full collection: about 2.3%.
XiGFP reactiv: activators of X-chromosome reactivation in mouse fibroblasts; XiGFP mouse fibroblasts, % GFP-positive cells imaging, 3 d; cells co-treated with 5-aza-dC sensitizer; scaled so ellipticine positive control = 100%; activation, % at 7.58 µM; 360,000 compounds, 0.055% hits; AID 743238;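 active means mean normalized replicate activation at least 10% and every replicate at or above 10%; inconclusive means only one of the two criteria met; inactive means mean below 10% and not all replicates reach 10%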;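 further: 0% = median of on-plate neutral control wells and 100% = ellipticine 6 µM median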
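assay system = SV40-immortalized XiGFP fibroblast cells, line 68-5-11 | buffer or medium = DMEM plus 5-aza-dC sensitizer | doses = single-point pinned compound dosing | times = 3-day compound exposure, then 15 min fixation at room temperature | benchmarks = positive control ellipticine, 6 µM final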
TROY NFkB inh: TROY signaling inhibition. 360,000 compounds, 0.98% hits. Q293 LMP1-TROYcd NF-kB luciferase reporter, 4 h. inhibition, % at 10 µM;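 active means compounds whose plate-normalised and pattern-corrected inhibition of the luciferase reporter signal at the single screening dose is 50% or more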
EWS-Fli block: blocks EWS/Fli oncoprotein-driven transcription; inhibition, % at 12.6 µM; 350,000 compounds, 0.67% hits; A673 NR0B1-luciferase reporter, viability-normalised;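 active means mean inhibition of at least 50% after viability correction, with every replicate also passing that limit; inconclusive means mean reaches 50% but only one of two replicates passes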;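 further: firefly luciferase signal divided by Alamar Blue viability fluorescence both relative to DMSO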
FN deposit inh: fibronectin deposition inhibition; AH1F fibroblasts, Alexa488-fibronectin deposition fluorescence, overnight; inhibition, % at 12.6 µM; 350,000 compounds, 0.086% hits;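 active means mean inhibition across replicates of 30% or more, regardless of how many single replicates reach that level; inconclusive means mean under 30% yet at least half of replicates reach 30%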;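 further: positive control wells lacked labelled fibronectin entirely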
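Material: AH1F fibroblast monolayer depositing Alexa488-labelled fibronectin into matrix | Input: 10000 AH1F cells/well | Medium: DMEM plus 2% serum, read in PBS | Reagent: Alexa488-fibronectin, 24 nM final in well | Compound dosing: One dose per compound, pinned | Schedule: 1 h adhesion, overnight exposure | Measured by: Fluorescence at 485 nm excitation, 525 nm emission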
TWEAK-Fn14 inh: blocks TWEAK-Fn14 interaction in a reporter cell assay; TWEAK-stimulated Fn14 reporter cells, luciferase luminescence, 8 h; inhibition, % at 10 µM; 360,000 compounds, 2% hits; in the data active means inhibition above about 50%
LGR2 inh: Drosophila LGR2 receptor signaling inhibition | HEK293 LGR2, CRE-luciferase, bursicon-stimulated, 4 h | inhibition, % at 9.99 µM | 380,000 compounds, 0.35% hits | AID 720647;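 active means drop in luminescence signal, shown as inhibition above about 50% in the replicate tests, limit read from the data, passing the limit was not always enough; inconclusive means probably only some replicates passing the limit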;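 further: agonist challenge used bursicon conditioned medium at about half maximal strength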
* = called active by the depositor; ! = not active in a repeat.

What do the screens show for `Cn1ncc2c(Nc3ccc(Br)cc3)nc(Nc3ccc(Br)cc3)nc21`?
XiGFP reactiv: -0.1; TROY NFkB inh: 29.4; EWS-Fli block: -7.1; FN deposit inh: 5.9; TWEAK-Fn14 inh: 53.0*; LGR2 inh: 6.7

What do the screens show for `COc1cc(-c2cc3nc(NCCc4ccncc4)ccn3n2)cc(OC)c1OC`?
XiGFP reactiv: 0.1; TROY NFkB inh: -1.9; EWS-Fli block: 1.6; FN deposit inh: -20.3; TWEAK-Fn14 inh: 17.8; LGR2 inh: -4.4

How did Cc1cccc(N(C(=O)CNC(=O)c2ccco2)C(C(=O)NCC2CCCO2)c2ccccc2)c1 (stereo unspecified) do in these assays?
XiGFP reactiv: 0.0; TROY NFkB inh: 1.7; EWS-Fli block: 6.9; FN deposit inh: 0.6; TWEAK-Fn14 inh: 67.0*; LGR2 inh: 6.8

How did CC(=O)N1CCN(c2cc(-c3ccccc3)nc3cc(-c4cccc(Cl)c4)nn23)CC1 do in these assays?
XiGFP reactiv: 0.0; TROY NFkB inh: 33.6; EWS-Fli block: 19.5; FN deposit inh: 4.4; TWEAK-Fn14 inh: 54.9*; LGR2 inh: 20.0

What do the screens show for `O=C(C[C@@H]1CC[C@@H]2[C@H](COC[C@H](O)CN2CC2CCCCC2)O1)NCc1ccc(Cl)cc1`?
XiGFP reactiv: 0.0; EWS-Fli block: -1.4; FN deposit inh: 3.7; LGR2 inh: 11.9

Results for O=C(NCc1cccnc1)/C(=C\c1ccc(-c2ccc(Br)cc2)o1)S(=O)(=O)c1ccccc1 ?
XiGFP reactiv: 1.3; TROY NFkB inh: 83.4*; EWS-Fli block: 59.1*; FN deposit inh: 7.8; TWEAK-Fn14 inh: 99.9*; LGR2 inh: 102.1*

Results for C[C@@H]1CN([C@@H](C)CO)S(=O)(=O)c2ccc(/C=C/c3ccccc3)cc2O[C@@H]1CN(C)C(=O)c1ccc2c(c1)OCO2 ?
XiGFP reactiv: -0.4; EWS-Fli block: 2.5; LGR2 inh: 6.9

Results for O=C(Oc1c(Cl)cc(Cl)c2cccnc12)c1ccco1 ?
TROY NFkB inh: 57.8*; TWEAK-Fn14 inh: 86.0*

Results for O=C(Nc1ncc([N+](=O)[O-])s1)c1ccc2c(c1)OCO2 ?
XiGFP reactiv: 0.0; TROY NFkB inh: 83.6*; EWS-Fli block: 48.8; FN deposit inh: 1.7; TWEAK-Fn14 inh: 102.5*; LGR2 inh: 91.1*

Results for CSc1ccc(Cn2c(C)c(C(=O)NCc3ccc(C(C)C)cc3)sc2=O)cc1 ?
XiGFP reactiv: -0.2; TROY NFkB inh: 19.8; EWS-Fli block: 1.3; FN deposit inh: -6.8; TWEAK-Fn14 inh: 16.9; LGR2 inh: 11.6

How did CCN1CCN(Cc2ccc(NC(=O)c3ccc(C)c(NC(=O)C(=O)c4c[nH]c5ccccc45)c3)cc2C(F)(F)F)CC1 do in these assays?
XiGFP reactiv: -0.1; TROY NFkB inh: -23.8; EWS-Fli block: 58.5*!; FN deposit inh: 2.5; TWEAK-Fn14 inh: -92.9; LGR2 inh: 18.8

What do the screens show for `COc1cccc(S(=O)(=O)Nc2ccc3c(c2)[C@@H]2C[C@H](CC(=O)O)O[C@H](CO)[C@@H]2O3)c1`?
XiGFP reactiv: 0.1; FN deposit inh: -0.9; LGR2 inh: 5.0

How did C[C@H]1CN([C@@H](C)CO)C(=O)Cc2cc(N(C)C)ccc2O[C@@H]1CN(C)Cc1ccncc1 do in these assays?
XiGFP reactiv: -1.1; EWS-Fli block: -8.4; FN deposit inh: 1.5; LGR2 inh: 10.0

How did Cc1cc(C)c(-c2csc(NC(=O)C3=NN(c4ccccc4)C(=O)CC3)n2)c(C)c1 do in these assays?
XiGFP reactiv: 0.0; TROY NFkB inh: 16.5; EWS-Fli block: 5.8; TWEAK-Fn14 inh: 40.1; LGR2 inh: -3.2

Results for Cc1nc2ccc(NC(=O)c3cc(S(=O)(=O)N(C)c4ccccc4)ccc3Cl)cc2s1 ?
TROY NFkB inh: 6.5; FN deposit inh: 12.8; TWEAK-Fn14 inh: 39.7; LGR2 inh: -3.2

How did C[C@@H]1CN(C)C(=O)c2cc(NS(C)(=O)=O)ccc2O[C@H]1CN(C)S(C)(=O)=O do in these assays?
XiGFP reactiv: 0.3; FN deposit inh: -8.8

How did O=C(CSC1CC(=O)N(CC(c2ccccc2)c2ccccc2)C1=O)Nc1ccc(Cl)cc1 (stereo unspecified) do in these assays?
TROY NFkB inh: 51.2*; FN deposit inh: -13.3; TWEAK-Fn14 inh: 32.4

What do the screens show for `C[C@@H]1CN([C@@H](C)CO)C(=O)c2c(c3ccccc3n2C)-c2ccccc2CO[C@@H]1CN(C)S(=O)(=O)c1ccc(Cl)cc1`?
XiGFP reactiv: -0.8; EWS-Fli block: 13.9; FN deposit inh: 1.9; LGR2 inh: -5.0

What do the screens show for `CC1=Nc2cc(C(=O)NCCCOC(C)C)ccc2Sc2ccc(C)cc21`?
XiGFP reactiv: -0.2; TROY NFkB inh: 33.0; EWS-Fli block: 58.8*; FN deposit inh: -17.0; TWEAK-Fn14 inh: 1.5; LGR2 inh: -0.3
